Experimental data taken from ChEMBL document CHEMBL4316599, “Synthesis, in vitro and in vivo biological evaluation of substituted 3-(5-imidazo[2,1-b]thiazolylmethylene)-2-indolinones as new potent anticancer agents” (Eur J Med Chem, 2019).

Tests used:
CNS carcinoma cell = test: Cytotoxicity against human CNS cancer cells after 48 hrs by SRB assay; format: functional; conditions: for CC50: read-out: LC50 (the source's name)
In short: (§1)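 NCI-60 screen: single-dose pass at 10^-5 M, then a five-concentration assay from 10^-9 to 10^-4 M (highest 100 μM). Exposure was 48 h under standard NCI protocols. GI50, TGI and LC50 were derived per cell line and averaged by subpanel. Repeated tests are the mean of two experiments.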

Melanoma cell line = test: Cytotoxicity against human melanoma cells after 48 hrs by SRB assay; format: functional; conditions: for CC50: read-out: LC50 (the source's name); in short: as §1
NSCLC = test: Cytotoxicity against human NSCLC cells after 48 hrs by SRB assay; format: functional; in short: as §1
[1] = Cytotoxicity against human COLON cells after 48 hrs by SRB assay; format: functional; conditions: for CC50: read-out: LC50 (the source's name); in short: as §1
Ovarian carcinoma cell = test: Cytotoxicity against human ovarian cancer cells after 48 hrs by SRB assay; format: functional; in short: as §1
Renal cancer cell line = test: Cytotoxicity against human renal cancer cells after 48 hrs by SRB assay; format: functional; in short: as §1
Prostatic carcinoma cell = test: Cytotoxicity against human prostate cancer cells after 48 hrs by SRB assay; format: functional; in short: as §1
Breast carcinoma cell = test: Cytotoxicity against human breast cancer cells after 48 hrs by SRB assay; format: functional; in short: as §1
Leukemia cell = test: Cytotoxicity against human leukemia cells after 48 hrs by SRB assay; format: functional; in short: as §1
Tubulin = Tubulin (Bos taurus, UniProt Q6B856+Q862L2+Q862F3); test: Inhibition of bovine brain tubulin polymerization after 20 mins by spectrophotometric analysis
In short: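 Bovine brain tubulin (10 μM) in glutamate buffer preincubated with varying compound levels at 30 °C, then chilled to 0 °C. GTP added to 0.4 mM final, then warmed to 30 °C. Assembly followed by turbidity at 350 nm. IC50 is the concentration halving the extent of assembly after 20 min.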

Tubulin (Bos taurus) [2] = target: T1, Tubulin (Bos taurus) (UniProt Q6B856+Q862L2+Q862F3); test: Inhibition of [3H]colchicine binding to bovine brain tubulin at 5 uM after 20 mins relative to control
In short: (§2)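 Reaction mixtures held 1 μM tubulin, 5 μM [³H]colchicine and test compound at 5 or 50 μM. Read-out was percent inhibition of colchicine binding.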

Tubulin (Bos taurus) [3] = target: T1, Tubulin (Bos taurus); test: Inhibition of [3H]colchicine binding to bovine brain tubulin at 50 uM after 20 mins relative to control; in short: as §2
K562 [4] = test: Cytotoxicity against human K562 cells after 48 hrs by SRB assay; format: functional, cell-based
K562 [5] = test: Cell cycle arrest in human K562 cells assessed as mitotic index at IC50 by Giemsa staining-based assay (reference value: 3%); format: functional
K562 [6] = test: Cell cycle arrest in human K562 cells assessed as mitotic index at 5 times IC50 by Giemsa staining-based assay (reference value: 3%); format: functional
K562 [7] = test: Cell cycle arrest in human K562 cells assessed as mitotic index at 10 times IC50 by Giemsa staining-based assay (reference value: 3%); format: functional
K562 [8] = test: Cytotoxicity against human K562 cells after 16 hrs by SRB assay; conditions: K562, 16 h

| SMILES | GI50 (CNS carcinoma cell) [µM] | TGI (CNS carcinoma cell) [µM] | CC50 (CNS carcinoma cell) [µM] | GI50 (Melanoma cell line) [µM] | TGI (Melanoma cell line) [µM] | GI50 (NSCLC) [µM] | LC50 (NSCLC) [µM] | TGI (NSCLC) [µM] | GI50 [1] [µM] | TGI [1] [µM] | GI50 (Ovarian carcinoma cell) [µM] | LC50 (50% lethal concentration) (Ovarian carcinoma cell) [µM] | TGI (Ovarian carcinoma cell) [µM] | GI50 (Renal cancer cell line) [µM] | TGI (Renal cancer cell line) [µM] | GI50 (Prostatic carcinoma cell) [µM] | GI50 (Breast carcinoma cell) [µM] | TGI (Breast carcinoma cell) [µM] | GI50 (Leukemia cell) [µM] | CC50 [1] [µM] | also measured |
| --- | --- | --- | --- | --- | --- | --- | --- | --- | --- | --- | --- | --- | --- | --- | --- | --- | --- | --- | --- | --- | --- |
| COc1cc2c(cc1C)NC(=O)/C2=C/c1c(OC)nc2sc(C)cn12 | 5.7 | 20.4 | 68.3 | 31.5 | 91.7 | 5.25 | 98 | 74.9 | 42.9 | 91.7 | 7.22 | 91.4 | 47.1 | 5.81 | 58.9 | 18.8 | 4.57 | 50.9 |  |  | LC50 (50% lethal concentration) (Renal cancer cell line): 90.6 µM; LC50 (concentration killing 50% of cells) (Breast carcinoma cell): 91.4 µM |
| COc1nc2sc(C)cn2c1/C=C1/C(=O)Nc2ccccc21 | 1.97 | 40.1 | 87.9 | 16.2 | 74.8 | 5.68 | 99 | 65.2 | 0.8 | 56.8 | 6.29 | 96.3 | 55.6 | 3.53 | 67.6 | 2.09 | 2.52 | 67.3 | 0.5 | 93.3 | CC50 (Melanoma cell line): 94.9 µM; LC50 (Leukemia cell): 93.7 µM; TGI (Leukemia cell): 7.25 µM; TGI (Prostatic carcinoma cell): 45 µM; IC50 (Tubulin): 3.4 µM; inhibition (Tubulin (Bos taurus) [2]): 39%; inhibition (Tubulin (Bos taurus) [3]): 81%; Activity (K562 [4]): Dose-dependent effect; Activity (K562 [5]): 42%; Activity (K562 [6]): 61%; Activity (K562 [7]): 80%; IC50 (K562 [8]): 1 µM |
| COc1nc2sc(C)cn2c1/C=C1/C(=O)Nc2ccc(O)cc21 | 4.76 | 64 |  | 4.88 | 38.6 | 7.54 |  | 72 | 4.79 | 78.2 | 12.8 |  | 63.5 | 6.58 | 79.4 | 7.59 | 4.57 | 66.2 | 3.32 | 98.2 | CC50 (Melanoma cell line): 94 µM; TGI (Leukemia cell): 61.7 µM; TGI (Prostatic carcinoma cell): 96.2 µM |
| COc1nc2sc(C)cn2c1/C=C1/C(=O)Nc2c1ccc1ccccc21 | 0.42 | 38.6 | 82.9 | 0.52 | 43.3 | 2.82 | 91.4 | 45.3 | 0.37 | 34.6 | 0.62 | 91.2 | 35.3 | 1.06 | 38.3 | 0.3 | 0.79 | 51.3 | 0.34 | 71.1 | CC50 (Melanoma cell line): 95 µM; TGI (Leukemia cell): 84.8 µM; LC50 (50% lethal concentration) (Renal cancer cell line): 89.6 µM; TGI (Prostatic carcinoma cell): 35.2 µM; CC50 (Prostatic carcinoma cell; read-out: LC50 (the source's name)): 75.9 µM |
| COc1ccc2c(c1)/C(=C\c1c(OC)nc3sc(C)cn13)C(=O)N2 | 0.43 | 33.6 | 85.4 | 3.46 | 67.7 | 1.49 | 88.9 | 58.6 | 0.32 | 35.7 | 1.32 | 87.6 | 42.6 | 0.65 | 61.8 | 0.38 | 0.87 | 61.3 | 0.43 | 79.2 | TGI (Prostatic carcinoma cell): 52.8 µM |
